Measured values from ChEMBL document CHEMBL1134857, “The synthesis and biological evaluation of a novel series of antimicrobials of the oxazolidinone class” (Bioorg Med Chem Lett, 2002).
Converted amounts (≈) assume the structure as drawn.

Columns and labels:
Enterococcus faecium = experiment: Minimum inhibitory concentration measured against Enterococcus faecium; format: functional
Moraxella catarrhalis = experiment: Minimum inhibitory concentration measured against Moraxella catarrhalis; format: functional
Staphylococcus aureus = experiment: Minimum inhibitory concentration measured against Staphylococcus aureus; format: functional
[1] = tested on: Staphylococcus epidermidis; experiment: Minimum inhibitory concentration measured against Staphylococcus epidermidis; format: functional
Streptococcus pneumoniae = experiment: Minimum inhibitory concentration measured against Streptococcus pneumoniae; format: functional
[2] = biological target: T1, Amine oxidase [flavin-containing] B (Rattus norvegicus, UniProt P19643); experiment: Inhibition of Monoamine oxidase B in rat primary hepatocytes; format: cell-based, Hepatocyte
T1 sequence (P19643 whole entry): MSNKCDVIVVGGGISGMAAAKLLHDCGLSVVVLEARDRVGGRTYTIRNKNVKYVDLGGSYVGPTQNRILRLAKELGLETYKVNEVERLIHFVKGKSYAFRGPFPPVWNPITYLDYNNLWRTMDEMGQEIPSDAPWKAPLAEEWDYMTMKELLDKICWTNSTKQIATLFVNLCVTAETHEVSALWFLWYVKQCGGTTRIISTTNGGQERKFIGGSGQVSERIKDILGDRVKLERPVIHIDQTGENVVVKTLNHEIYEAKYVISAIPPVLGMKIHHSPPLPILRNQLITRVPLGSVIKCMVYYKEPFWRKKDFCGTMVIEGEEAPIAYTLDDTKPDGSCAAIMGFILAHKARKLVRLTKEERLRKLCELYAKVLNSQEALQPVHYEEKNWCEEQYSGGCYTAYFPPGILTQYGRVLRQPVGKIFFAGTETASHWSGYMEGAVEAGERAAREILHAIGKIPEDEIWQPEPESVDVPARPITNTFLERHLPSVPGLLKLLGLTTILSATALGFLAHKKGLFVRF

Rattus norvegicus = species: Rattus norvegicus; experiment: Inhibition of mitochondrial protein synthesis (MPS) in rat heart mitochondria; format: functional
Summary of the method: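 Rat heart mitochondria were incubated at 1 mg/mL protein (Bradford) in buffer with translation components (ADP, amino acids). Incorporation of S35 methionine was followed for 1 h at 30 °C, then quenched with cold 5% TCA/5 mM methionine. Triplicate aliquots were filtered, washed and counted. Compounds were tested at 6–7 concentrations, ≤1% organic. IC50 came from the linear portion of the percent-of-control curve, as the mean of ≥2 experiments.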

[3] = biological target: T1, Amine oxidase [flavin-containing] B; experiment: Compound was evaluated for inhibition of Mono aminoxidase B in rat primary hepatocytes; format: cell-based, Hepatocyte

SMILES | MIC (Enterococcus faecium) [µg/mL] | MIC (Moraxella catarrhalis) [µg/mL] | MIC (Staphylococcus aureus) [µg/mL] | MIC [1] [µg/mL] | MIC (Streptococcus pneumoniae) [µg/mL] | IC50 [2] [µM] | IC50 (Rattus norvegicus) [µM] | IC50 [3] [µM]
CC(=O)NC[C@H]1CN(c2ccc(/C=C\F)c(F)c2)C(=O)O1 | 8 (≈ 27 µM) | 32 (≈ 108 µM) | 8 (≈ 27 µM) | 8 (≈ 27 µM) | 2 (≈ 6.75 µM) |  |  | 
COc1ccc(C(C)C)cc1/C(Br)=C/c1ccc(N2C[C@H](CNC(C)=O)OC2=O)cc1F | > 128 | 32 (≈ 63.3 µM) | > 128 | > 128 | 64 (≈ 127 µM) |  |  | 
CC(=O)NC[C@H]1CN(c2ccc(/C=C(\Br)c3cccc(C(N)=O)c3)c(F)c2)C(=O)O1 | 2 (≈ 4.2 µM) | 16 (≈ 33.6 µM) | 4 (≈ 8.4 µM) | 4 (≈ 8.4 µM) | 4 (≈ 8.4 µM) |  |  | 
CC(=O)NC[C@H]1CN(c2ccc(/C=C(\Br)c3cccc(NC(C)=O)c3)c(F)c2)C(=O)O1 | 2 (≈ 4.08 µM) | 64 (≈ 131 µM) | 4 (≈ 8.16 µM) | 2 (≈ 4.08 µM) | 2 (≈ 4.08 µM) |  |  | 
CC(=O)NC[C@H]1CN(c2ccc(/C=C/c3cncc(C#N)c3)c(F)c2)C(=O)O1 | 2 (≈ 5.26 µM) | 16 (≈ 42.1 µM) | 4 (≈ 10.5 µM) | 2 (≈ 5.26 µM) | 16 (≈ 42.1 µM) | > 300 | 9.4 | 
CC(=O)NC[C@H]1CN(c2ccc(/C=C(\Br)c3ccco3)c(F)c2)C(=O)O1 | 0.5 (≈ 1.18 µM) | 1 (≈ 2.36 µM) | 1 (≈ 2.36 µM) | 0.25 (≈ 0.591 µM) | 0.5 (≈ 1.18 µM) |  |  | 
CC(=O)NC[C@H]1CN(c2ccc(/C=C(\F)S(=O)(=O)c3ccccc3)c(F)c2)C(=O)O1 | 8 (≈ 18.3 µM) | 64 (≈ 147 µM) | 8 (≈ 18.3 µM) | 8 (≈ 18.3 µM) | 8 (≈ 18.3 µM) |  |  | 
COC(=O)c1cccc(/C(Br)=C/c2ccc(N3C[C@H](CNC(C)=O)OC3=O)cc2F)c1 | 4 (≈ 8.14 µM) | > 128 | 8 (≈ 16.3 µM) | 8 (≈ 16.3 µM) | 32 (≈ 65.1 µM) | > 300 | 150 | 
CC(=O)NC[C@H]1CN(c2ccc(/C=C(/F)c3cccnc3)c(F)c2)C(=O)O1 | 4 (≈ 10.7 µM) | 32 (≈ 85.7 µM) | 8 (≈ 21.4 µM) | 4 (≈ 10.7 µM) | 4 (≈ 10.7 µM) |  |  | 
CC(=O)NC[C@H]1CN(c2ccc(/C=C(\F)c3cccc(C=O)c3)c(F)c2)C(=O)O1 | 1 (≈ 2.5 µM) | 64 (≈ 160 µM) | 1 (≈ 2.5 µM) | 0.5 (≈ 1.25 µM) | 4 (≈ 9.99 µM) | > 300 | 9.9 | 
CC(=O)NC[C@H]1CN(c2ccc(/C=C(\F)c3cnc(N)nc3)c(F)c2)C(=O)O1 | 8 (≈ 20.5 µM) | 32 (≈ 82.2 µM) | 16 (≈ 41.1 µM) | 4 (≈ 10.3 µM) | 8 (≈ 20.5 µM) |  |  | 
CC(=O)NC[C@H]1CN(c2ccc(/C=C(\Br)c3cccc(C(C)=O)c3)c(F)c2)C(=O)O1 | 1 (≈ 2.1 µM) | 4 (≈ 8.42 µM) | 2 (≈ 4.21 µM) | 1 (≈ 2.1 µM) | 1 (≈ 2.1 µM) |  |  | 
CC(=O)NC[C@H]1CN(c2ccc(/C=C(\Br)c3cccc(C=O)c3)c(F)c2)C(=O)O1 | 0.5 (≈ 1.08 µM) | 1 (≈ 2.17 µM) | 0.5 (≈ 1.08 µM) | 0.25 (≈ 0.542 µM) | 1 (≈ 2.17 µM) | > 300 | 33 | 
CC(=O)NC[C@H]1CN(c2ccc(/C=C(\Br)c3ccc(C(C)=O)s3)c(F)c2)C(=O)O1 | 0.5 (≈ 1.04 µM) | 2 (≈ 4.16 µM) | 1 (≈ 2.08 µM) | 0.5 (≈ 1.04 µM) | 0.5 (≈ 1.04 µM) |  |  | 
CC(=O)NC[C@H]1CN(c2ccc(/C=C(\Br)c3c(C)oc[n+]3C)c(F)c2)C(=O)O1 | 32 | 64 | 32 | 16 | 8 | 21 | 54 | 
CC(=O)NC[C@H]1CN(c2ccc(/C=C/c3cccnc3)c(F)c2)C(=O)O1 | 2 (≈ 5.63 µM) | 16 (≈ 45 µM) | 4 (≈ 11.3 µM) | 2 (≈ 5.63 µM) | 16 (≈ 45 µM) | 59 | 7.8 | 
CC(=O)NC[C@H]1CN(c2ccc(/C=C(\Br)c3ccncc3)c(F)c2)C(=O)O1 | 1 (≈ 2.3 µM) | 16 (≈ 36.8 µM) | 8 (≈ 18.4 µM) | 2 (≈ 4.61 µM) | 1 (≈ 2.3 µM) | 186 | 14 | 
CC(=O)NC[C@H]1CN(c2ccc(/C=C(\Br)c3ccc(C(C)=O)cc3)c(F)c2)C(=O)O1 | 32 (≈ 67.3 µM) | 128 (≈ 269 µM) | 64 (≈ 135 µM) | 64 (≈ 135 µM) | 1 (≈ 2.1 µM) |  |  | 

SMILES | MIC (Enterococcus faecium) [µg/mL] | MIC (Moraxella catarrhalis) [µg/mL] | MIC (Staphylococcus aureus) [µg/mL] | MIC [1] [µg/mL] | MIC (Streptococcus pneumoniae) [µg/mL] | IC50 [2] [µM] | IC50 (Rattus norvegicus) [µM] | IC50 [3] [µM]
CC(=O)NC[C@H]1CN(c2ccc(/C=C(\F)c3nnn(C)n3)c(F)c2)C(=O)O1 | 4 (≈ 10.6 µM) | 32 (≈ 84.6 µM) | 8 (≈ 21.1 µM) | 1 (≈ 2.64 µM) | 2 (≈ 5.29 µM) | > 300 | 4.9 | 
CC(=O)NC[C@H]1CN(c2ccc(/C=C(\F)c3nccs3)c(F)c2)C(=O)O1 | 2 (≈ 5.27 µM) | 8 (≈ 21.1 µM) | 2 (≈ 5.27 µM) | 2 (≈ 5.27 µM) | 2 (≈ 5.27 µM) | < 9.4 |  | 
CC(=O)NC[C@H]1CN(c2ccc(/C=C(\Br)c3cccc(N)c3)c(F)c2)C(=O)O1 | 2 (≈ 4.46 µM) | 8 (≈ 17.8 µM) | 2 (≈ 4.46 µM) | 1 (≈ 2.23 µM) | 2 (≈ 4.46 µM) |  |  | 
CC(=O)NC[C@H]1CN(c2ccc(/C=C(\Br)c3ccc(C#N)cc3)c(F)c2)C(=O)O1 | 2 (≈ 4.36 µM) | > 128 | 4 (≈ 8.73 µM) | 1 (≈ 2.18 µM) | 0.5 (≈ 1.09 µM) | > 150 | 76 | 
CC(=O)NC[C@H]1CN(c2ccc(/C=C(\Br)c3ccccc3C#N)c(F)c2)C(=O)O1 | 4 (≈ 8.73 µM) | 128 (≈ 279 µM) | 16 (≈ 34.9 µM) | 4 (≈ 8.73 µM) | 2 (≈ 4.36 µM) | > 150 | 36 | 
CC(=O)NC[C@H]1CN(c2ccc(/C=C(\F)c3cccc(C(C)=O)c3)c(F)c2)C(=O)O1 | 2 (≈ 4.83 µM) | > 128 | 0.5 (≈ 1.21 µM) | 1 (≈ 2.41 µM) | 1 (≈ 2.41 µM) | > 300 | 69 | 
CC(=O)NC[C@H]1CN(c2ccc(/C=C(\Br)c3cccnc3)c(F)c2)C(=O)O1 | 2 (≈ 4.61 µM) | 8 (≈ 18.4 µM) | 2 (≈ 4.61 µM) | 1 (≈ 2.3 µM) | 1 (≈ 2.3 µM) | 121 | 12 | 
COc1ccncc1/C(Br)=C/c1ccc(N2C[C@H](CNC(C)=O)OC2=O)cc1F | 2 (≈ 4.31 µM) | 32 (≈ 68.9 µM) | 8 (≈ 17.2 µM) | 4 (≈ 8.62 µM) | 2 (≈ 4.31 µM) |  |  | 
CC(=O)NC[C@H]1CN(c2ccc(/C=C(\F)c3cccc(C#N)c3)c(F)c2)C(=O)O1 | > 128 | > 128 | > 128 | 128 (≈ 322 µM) | 2 (≈ 5.03 µM) | > 300 | > 300 | 
CC(=O)NC[C@H]1CN(c2ccc(/C=C(\F)c3cncnc3)c(F)c2)C(=O)O1 | 2 (≈ 5.34 µM) | 4 (≈ 10.7 µM) | 2 (≈ 5.34 µM) | 1 (≈ 2.67 µM) | 1 (≈ 2.67 µM) | 475 |  | 
CC(=O)NC[C@H]1CN(c2ccc(/C=C(\Br)c3cccc(C#N)c3)c(F)c2)C(=O)O1 | 0.125 (≈ 0.273 µM) | 1 (≈ 2.18 µM) | 0.25 (≈ 0.546 µM) | 0.125 (≈ 0.273 µM) | 0.25 (≈ 0.546 µM) | > 150 | 24 | 
CC(=O)NC[C@H]1CN(c2ccc(/C=C(\F)c3cncc(C#N)c3)c(F)c2)C(=O)O1 | 1 (≈ 2.51 µM) | 4 (≈ 10 µM) | 1 (≈ 2.51 µM) | 0.5 (≈ 1.26 µM) | ≤ 0.125 | > 300 | < 0.1 | 
CC(=O)NC[C@H]1CN(c2ccc(/C=C(\F)c3cccnc3)c(F)c2)C(=O)O1 | 1 (≈ 2.68 µM) | 8 (≈ 21.4 µM) | 4 (≈ 10.7 µM) | 0.25 (≈ 0.67 µM) | 0.5 (≈ 1.34 µM) | 98 | 1.6 | 
CC(=O)NC[C@H]1CN(c2ccc(/C=C(\Br)c3cccc(CO)c3)c(F)c2)C(=O)O1 | 0.5 (≈ 1.08 µM) | 4 (≈ 8.63 µM) | 2 (≈ 4.32 µM) | 1 (≈ 2.16 µM) | 1 (≈ 2.16 µM) | > 150 | 8 | 
CC(=O)NC[C@H]1CN(c2ccc(/C=C(\Br)c3cncc(C#N)c3)c(F)c2)C(=O)O1 | < 0.125 | 2 (≈ 4.35 µM) | 1 (≈ 2.18 µM) | 0.25 (≈ 0.544 µM) | ≤ 0.125 | > 300 | 1.3 | 
CC(=O)NC[C@H]1CN(c2ccc(/C=C(\Br)c3ccccc3)c(F)c2)C(=O)O1 | 16 (≈ 36.9 µM) | 128 (≈ 295 µM) | 16 (≈ 36.9 µM) | 16 (≈ 36.9 µM) | 2 (≈ 4.62 µM) | < 9.4 | > 300 | 
CC(=O)NC[C@H]1CN(c2ccc(N3CCOCC3)c(F)c2)C(=O)O1 [LINEZOLID] | 2 (≈ 5.93 µM) | 4 (≈ 11.9 µM) |  | 1 (≈ 2.96 µM) |  |  | 12 | 17
